According to ChEMBL document CHEMBL4270554, “Discovery of the cancer cell selective dual acting anti-cancer agent (Z)-2-(1H-indol-3-yl)-3-(isoquinolin-5-yl)acrylonitrile (A131)” (Eur J Med Chem, 2018):
Active and inactive are the calls of the source. No cut-off for these calls is given here.

How the values were obtained:
[1] = Solubility of the compound in 10% DMSO/90% water at pH 3.5 by HPLC analysis; type: physicochemical
Summary of the method: (§1)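 1 mg of HCl salt mixed with vehicle (0.5 mL total), target 1 mg/mL. Components added in order: organic solvent (DMSO, ethanol or NMP), then PEG400, then water, vortexing after each addition. Sonicated 15 min, left 3 h at room temperature, then centrifuged 5 min.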

[2] = Solubility of the compound in 10% DMSO/90% water at pH 7 by HPLC analysis; type: physicochemical; summary of the method: as §1
[3] = Cmax in Wistar rat at 10 mg/kg, po by LC-MS/MS analysis; type: ADME, organism-based; parameters: dose 10 mg/kg, route oral; conditions: in vivo
Summary of the method: (§2)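 Male Wistar rats dosed orally at 10 mg/kg with HCl salt as solution in 10% DMSO, 50% PEG400, 40% water pH 5. Catheter blood over 0-24 h into heparin, plasma by LC-MS/MS. Non-compartmental PK; n = 3, mean (SD).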

[4] = MRT in Wistar rat at 2 mg/kg, iv by LC-MS/MS analysis; type: ADME, organism-based; conditions: in vivo
Summary of the method: (§3)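 Male Wistar rats, n = 3 per route, dosed with HCl salt as 1 mg/mL solution in 10% DMSO/50% PEG400/40% water pH 5. Doses 2 mg/kg iv or 10 mg/kg po. Heparinised blood sampled via catheter (0–4 h iv, 0–24 h po), plasma analysed by LC-MS/MS. Parameters derived by non-compartmental analysis.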

[5] = Solubility of the compound in 60% PEG400/40% water at pH 5 by HPLC analysis; type: physicochemical; summary of the method: as §1
[6] = AUC (0 to infinity) in Wistar rat at 10 mg/kg, po by LC-MS/MS analysis; type: ADME, organism-based; parameters: dose 10 mg/kg, time infinity, route oral; conditions: in vivo
Summary of the method: (§4)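 Male Wistar rats (n = 3), single oral dose of 10 mg/kg HCl salt given as 1 mg/ml solution in 10% DMSO, 50% PEG400, 40% water pH 5. Blood drawn from catheter over 0–24 h into heparin tubes. Plasma spun off, stored at -80 °C, quantified by LC-MS/MS. Parameters by non-compartmental analysis, mean (SD).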

[7] = AUC (0 to t) in Wistar rat at 2 mg/kg, iv by LC-MS/MS analysis; type: ADME, organism-based; conditions: in vivo
Summary of the method: (§5)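 Male Wistar rats (n = 3), intravenous dose of 2 mg/kg HCl salt as 1 mg/ml solution in 10% DMSO, 50% PEG400, 40% water pH 5. Catheter blood sampling over 0–4 h into heparin. Plasma separated, stored at -80 °C, measured by LC-MS/MS. Non-compartmental estimation, mean (SD).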

[8] = Solubility of the compound in 60% PEG400/40% water at pH 3.5 by HPLC analysis; type: physicochemical; summary of the method: as §1
[9] = Solubility of the compound in 10% EtOH/50% PEG400/40% water at pH 3.5 by HPLC analysis; type: physicochemical; summary of the method: as §1
[10] = Solubility of the compound in 10% DMSO/50% PEG400/40% water at pH 5 by HPLC analysis; type: physicochemical; summary of the method: as §1
[11] = AUC (0 to infinity) in Wistar rat at 2 mg/kg, iv by LC-MS/MS analysis; type: ADME, organism-based; parameters: dose 2 mg/kg, time infinity, route intravenous; conditions: in vivo; summary of the method: as §5
[12] = Tmax in Wistar rat at 10 mg/kg, po by LC-MS/MS analysis; type: ADME, organism-based; conditions: in vivo; summary of the method: as §3
[13] = Solubility of the compound in 60% PEG400/40% water at pH 7 by HPLC analysis; type: physicochemical; summary of the method: as §1
[14] = Solubility of the compound in 10% EtOH/50% PEG400/40% water at pH 5 by HPLC analysis; type: physicochemical; summary of the method: as §1
[15] = Solubility of the compound in 10% NMP/50% PEG400/40% water at pH 3.5 by HPLC analysis; type: physicochemical; summary of the method: as §1
[16] = AUC (0 to t) in Wistar rat at 10 mg/kg, po by LC-MS/MS analysis; type: ADME, organism-based; conditions: in vivo; summary of the method: as §4
[17] = Half life in Wistar rat at 10 mg/kg, po by LC-MS/MS analysis; type: ADME, organism-based; conditions: in vivo; summary of the method: as §2
[18] = Solubility of the compound in 10% DMSO/50% PEG400/40% water at pH 3.5 by HPLC analysis; type: physicochemical; summary of the method: as §1
[19] = Solubility of the compound in 10% DMSO/90% water at pH 5 by HPLC analysis; type: physicochemical; summary of the method: as §1
[20] = Terminal half life in Wistar rat at 2 mg/kg, iv by LC-MS/MS analysis; type: ADME, organism-based; conditions: in vivo, read-out: beta t1/2 (converted); summary of the method: as §3
[21] = MRT in Wistar rat at 10 mg/kg, po by LC-MS/MS analysis; type: ADME, organism-based; conditions: in vivo; summary of the method: as §3
[22] = Oral bioavailability in Wistar rat at 10 mg/kg by LC-MS/MS analysis; type: ADME, organism-based; conditions: in vivo; summary of the method: as §3
[23] = Solubility of the compound in 10% NMP/50% PEG400/40% water at pH 5 by HPLC analysis; type: physicochemical; summary of the method: as §1
[24] = test system: HCT-15; test: Antitumor activity against human HCT15 cells xenografted in BALB/c athymic nu/nu mouse assessed as tumor growth inhibition at 60 mg/kg, iv bid administered every 4 days; type: functional, organism-based
Summary of the method: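 Female BALB/c nu/nu mice bearing subcutaneous HCT15 xenografts (groups of 6). Paclitaxel 60 mg/kg given via tail vein twice every 4 days in ethanol:Tween 80:5% glucose (5:15:80). Tumor volumes tracked; mean ± SEM, two-way ANOVA vs vehicle.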

[25] = Intrinsic clearance in pooled male rat liver microsomes assessed per mg protein at 3 uM preincubated for 5 mins followed by NADPH addition measured after 45 mins by LC-MS/MS method; type: ADME, microsome; conditions: read-out: CLH
Summary of the method: (§6)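 Pooled female or male rat liver microsomes (0.3 mg protein/mL) with substrate at final 3 μM in 0.1 M phosphate pH 7.4. Pre-incubated 5 min at 37 °C, then started with NADPH (final 1 mM). Sampled at 0–45 min in triplicate, quenched with cold acetonitrile plus internal standard. Parent measured by LC-MS/MS. Midazolam as positive control; no-NADPH negative control.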

[26] = Half life in pooled female rat liver microsomes at 3 uM preincubated for 5 mins followed by NADPH addition measured after 45 mins by LC-MS/MS method; type: ADME, microsome
Summary of the method: (§7)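 Pooled female or male rat liver microsomes (0.3 mg protein/mL) with 3 μM substrate in 0.1 M phosphate buffer pH 7.4, pre-incubated 5 min at 37 °C, started with 1 mM NADPH. Samples at 0-45 min quenched in cold acetonitrile with internal standard, analysed by LC-MS/MS. Triplicates; midazolam positive control, no-NADPH negative control.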

[27] = test system: hTERT-BJ; test: Induction of autophagy in human hTERT-BJ cells transformed with hTert, small t, shRNAs against p53 and pRb and H-RasV12-ER assessed as increase in LC3-2 to LC3-1 ratio at 5 uM after 24 hrs by immunoblot analysis relative to control; type: functional
Summary of the method: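 Fully transformed BJ fibroblasts (hTert, small t, shRNAs to p53 and pRb, H-RasV12-ER) grown at 37 °C, 5% CO2 in 10% FBS medium; treated 24 h at 5 μM. Triton lysis, 14% SDS-PAGE, LC3 immunoblot; LC3-II/LC3-I band ratio relative to DMSO-treated control, under 2-fold induction deemed insignificant.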

[28] = Intrinsic clearance in pooled female rat liver microsomes assessed per mg protein at 3 uM preincubated for 5 mins followed by NADPH addition measured after 45 mins by LC-MS/MS method; type: ADME, microsome; conditions: read-out: CLH; summary of the method: as §6
[29] = Half life in pooled male rat liver microsomes at 3 uM preincubated for 5 mins followed by NADPH addition measured after 45 mins by LC-MS/MS method; type: ADME, microsome; summary of the method: as §7
[30] = test system: hTERT-BJ; test: Inhibition of mitotic progression in human hTERT-BJ cells transformed with hTert, small t, shRNAs against p53 and pRb and H-RasV12-ER assessed as increase in phosphorylated histone H3 (Ser10) level at 5 uM after 24 hrs by immunoblot analysis relative to control; type: functional
Summary of the method: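 Fully transformed BJ fibroblasts (hTert, small t, shRNAs to p53 and pRb, H-RasV12-ER) treated 24 h at 5 μM. Immunoblot protocol as for HeLa. pH3 (Ser10) band intensity expressed as fold of DMSO control; under 2-fold counted as insignificant.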

Compound Cl.N#C/C(=C\c1cccc2cnccc12)c1c[nH]c2ccccc12 has a solubility [1] of 7 µg/mL, a solubility [2] of 3 µg/mL and a Cmax [3] of 1130 ng/mL. The MRT [4] was 17.4 min, the solubility [5] was 940 µg/mL and the AUC(0-inf) [6] was 1770 ng·h/mL. The AUC(0-t) [7] was 820 ng·h/mL, the solubility [8] was 1060 µg/mL and the solubility [9] was 1300 µg/mL. It also gave a solubility [10] of 1200 µg/mL, an AUC(0-inf) [11] of 822 ng·h/mL and a Tmax [12] of 43.2 min. The solubility [13] was 869 µg/mL, the solubility [14] was 741 µg/mL and the solubility [15] was 1220 µg/mL. The AUC(0-t) [16] was 1690 ng·h/mL, the half-life [17] was 96 min and the solubility [18] was 966 µg/mL. It also gave a solubility [19] of 6 µg/mL, a half-life [20] of 21.6 min and an MRT [21] of 113 min. It also gave a bioavailability [22] of 43% and a solubility [23] of 1170 µg/mL.

With CC(=O)O[C@H]1C(=O)[C@@]2(C)[C@H]([C@H](OC(=O)c3ccccc3)[C@]3(O)C[C@H](OC(=O)[C@H](O)[C@@H](NC(=O)c4ccccc4)c4ccccc4)C(C)=C1C3(C)C)[C@]1(OC(C)=O)CO[C@@H]1C[C@@H]2O the TGI [24] was “inactive”.

With COc1ccc2[nH]cc(/C(C#N)=C/c3cccc4cnccc34)c2c1 the microsomal CLint at 3 µM [25] was 106 µL/min/mg, the half-life at 3 µM [26] was 33.4 min and the “fold change (FC)” value [27] was 3.2. For the same compound, the microsomal CLint at 3 µM [28] was 66 µL/min/mg, the half-life at 3 µM [29] was 21.8 min and the “fold change (FC)” value [30] was 3.
